# Results taken from ChEMBL document CHEMBL1122263, “Resolution and absolute configuration of an ergoline-related dopamine agonist, trans-4,4a,5,6,7,8,8a,9-Octahydro-5-propyl-1H(or 2H)-pyrazolo[3,4-g]quinoline” (J Med Chem, 1983).
# Several values for one entry are separate records, joined by “and”; a condition that tells them apart may be missing. Equal values may be shown once.
# How the values were obtained:
# [1] = system: Rattus norvegicus; experiment: Hypotensive activity when administered ip in pentobarbital-anesthetized, spontaneously hypertensive rats, at a dose 1000 ug/kg; format: functional
# Outline: (§1)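 Spontaneously hypertensive rats under pentobarbital anesthesia, arterial BP recorded. Dosing iv, ip or intragastric at 1–1000 μg/kg. Value is maximum % change in BP, taken immediately after iv or within 30 min after ip/ig dosing. Mean ± SE of four rats.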
# [2] = system: Rattus norvegicus; experiment: Effect (% reduction) on serum levels in reserpinized male rats at a dose,0.017 umol/kg; format: functional
# Outline: (§2)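 Prolactin assay in reserpinized male rats, run by standard methods. Doses given orally; value is % reduction of serum prolactin versus control. Significance set at p < 0.05.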
# [3] = system: Rattus norvegicus; experiment: Hypotensive activity when administered ip in pentobarbital-anesthetized, spontaneously hypertensive rats, at a dose 10 ug/kg; format: functional; outline: as §1
# [4] = system: Rattus norvegicus; experiment: Effect of iv injection on arterial blood pressure in the anesthetized, spontaneously hypertensive rat at a dose 100 ug/kg
# [5] = system: Canis familiaris; experiment: Effect of iv injection on arterial blood pressure in the anesthetized, normotensive dog at a dose 10 ug/kg; format: functional, Canis lupus familiaris
# [6] = system: Canis familiaris; experiment: Effect of iv injection on arterial blood pressure in the anesthetized, normotensive dog at a dose 1000 ug/kg; format: functional, Canis lupus familiaris
# [7] = system: Rattus norvegicus; experiment: Effect of iv injection on arterial blood pressure in the anesthetized, spontaneously hypertensive rat at a dose 10 ug/kg
# [8] = system: Rattus norvegicus; experiment: Hypotensive activity when administered iv in pentobarbital-anesthetized, spontaneously hypertensive rats, at a dose 100 ug/kg; format: functional; outline: as §1
# [9] = system: Rattus norvegicus; experiment: Hypotensive activity when administered ip in pentobarbital-anesthetized, spontaneously hypertensive rats, at a dose 100 ug/kg; format: functional; outline: as §1
# [10] = system: Rattus norvegicus; experiment: Hypotensive activity when administered iv in pentobarbital-anesthetized, spontaneously hypertensive rats, at a dose 1000 ug/kg; format: functional; outline: as §1
# [11] = system: Rattus norvegicus; experiment: Effect (% reduction) on serum levels in reserpinized male rats at a dose, 0.17 umol/kg; format: functional; outline: as §2
# [12] = system: Rattus norvegicus; experiment: Effect (% reduction) on serum levels in reserpinized male rats at a dose, 0.03 umol/kg; format: functional; outline: as §2
# [13] = system: Rattus norvegicus; experiment: Effect (% reduction) on serum levels in reserpinized male rats at a dose, 0.3 umol/kg; format: functional; outline: as §2
# [14] = system: Rattus norvegicus; experiment: Effect of iv injection on arterial blood pressure in the anesthetized, spontaneously hypertensive rat at a dose 1000 ug/kg
# [15] = system: Rattus norvegicus; experiment: Hypotensive activity when administered ig in pentobarbital-anesthetized, spontaneously hypertensive rats, at a dose 10 ug/kg; format: functional; outline: as §1
# [16] = system: Canis familiaris; experiment: Effect of iv injection on arterial blood pressure in the anesthetized, normotensive dog at a dose 1 ug/kg; format: functional, Canis lupus familiaris
# [17] = system: Rattus norvegicus; experiment: Hypotensive activity when administered iv in pentobarbital-anesthetized, spontaneously hypertensive rats, at a dose 1 ug/kg; format: functional; outline: as §1
# [18] = system: Rattus norvegicus; experiment: Hypotensive activity when administered ig in pentobarbital-anesthetized, spontaneously hypertensive rats, at a dose 1000 ug/kg; format: functional; outline: as §1
# [19] = system: Rattus norvegicus; experiment: Hypotensive activity when administered ig in pentobarbital-anesthetized, spontaneously hypertensive rats, at a dose 100 ug/kg; format: functional; outline: as §1
# [20] = system: Rattus norvegicus; experiment: Hypotensive activity when administered iv in pentobarbital-anesthetized, spontaneously hypertensive rats, at a dose 10 ug/kg; format: functional; outline: as §1
# [21] = system: Felis catus; experiment: Effect of iv injection on arterial blood pressure in the anesthetized, normotensive cat at a dose 10 ug/kg; format: functional
# [22] = system: Canis familiaris; experiment: Effect of iv injection on arterial blood pressure in the anesthetized, normotensive dog at a dose 100 ug/kg; format: functional, Canis lupus familiaris
# [23] = system: Rattus norvegicus; experiment: Effect of iv injection on arterial blood pressure in the anesthetized, spontaneously hypertensive rat at a dose 1 ug/kg
# [24] = system: Felis catus; experiment: Effect of iv injection on arterial blood pressure in the anesthetized, normotensive cat at a dose 100 ug/kg; format: functional
# [25] = system: Rattus norvegicus; experiment: Hypotensive activity when administered iv in pentobarbital-anesthetized, spontaneously hypertensive rats, at a dose 0.1 ug/kg; format: functional
# [26] = system: Rattus norvegicus; experiment: Effect on Turning behavior in male rats with unilateral 6-hydroxydopamine-induced lesions of the nigrostriatal tract at 500 ug/kg ip; format: functional
# Outline: (§3)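 Rats carrying unilateral 6-hydroxydopamine lesions of the nigrostriatal tract, six per group, dosed ip. Contralateral turning recorded as: % of rats making at least one turn/min for 15 min; average turns in the first 15 min after turning began; turns in the first hour; and duration of turning in hours.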
# [27] = system: Rattus norvegicus; experiment: Effect on turning behavior in male rats with unilateral 6-OH-Dopamine-induced lesions of the nigrostriatal tract at 100 ug/kg i.p.; format: functional; outline: as §3
# [28] = system: Rattus norvegicus; experiment: Hypotensive activity when administered iv in pentobarbital-anesthetized, spontaneously hypertensive rats, at a dose 100 ug/Kg; format: functional; outline: as §1
# [29] = system: Rattus norvegicus; experiment: Hypotensive activity when administered iv in pentobarbital-anesthetized, spontaneously hypertensive rats, at a dose 10 ug/Kg; format: functional; outline: as §1
# [30] = system: Rattus norvegicus; experiment: Hypotensive activity when administered iv in pentobarbital-anesthetized, spontaneously hypertensive rats, at a dose 1 ug/Kg; format: functional; outline: as §1
# [31] = species on record: Rattus norvegicus; experiment: Effect of lordotic behavior of rats preinjection lordosis-to-mount ratio; format: functional
# Outline: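 Chronically ovariectomized Long-Evans hooded rats primed with 100 μg estrone sc in sesame oil 48 h before testing. Lordosis-to-mount ratio scored over 15 mounts by a sexually active male before injection. Drug given sc at 25 μg/kg in 1 mM ascorbic acid/1 mM acetic acid; retested 90 min later. N = 20; X ± SE.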
# [32] = system: Rattus norvegicus; experiment: Hypotensive activity when administered iv in pentobarbital-anesthetized, spontaneously hypertensive rats, at a dose 1000 ug/Kg; format: functional; outline: as §1
structure (smiles),measurement,setting,value
CCCN1CCC[C@@H]2Cc3n[nH]cc3CC21 (mixture of isomers),BP change,[1],-45.7%
same,Reduction,[2],19%
same,BP change,[3],-6.1%
same,BP change,[4],-32%
same,BP change,[5],-34%
same,BP change,[6],-46%
same,BP change,[7],-22%
same,BP change,[8],-32%
same,BP change,[9],-40.5%
same,BP change,[10],-52.2%
same,Reduction,[11],65%
same,Reduction,[12],20%
same,Reduction,[13],76%
same,BP change,[14],-52%
same,BP change,[15],-5.4%
same,BP change,[16],-15%
same,BP change,[17],-12.7%
same,BP change,[18],-50.7%
same,BP change,[19],-27.6%
same,BP change,[20],-22.4%
same,BP change,[21],-23%
same,BP change,[22],-45%
same,BP change,[23],-13%
same,BP change,[24],-45%
"CCCN1CCC[C@@H]2Cc3n[nH]cc3CC21 (single isomer, unassigned; (+))",BP change,[25],-8.5%
same,Activity,[26],0%
same,Activity,[27],0% and 0
same,BP change,[28],-4.6%
same,BP change,[29],-5%
same,BP change,[30],-5.1%
same,L/M ratio,[31],0.12
same,BP change,[32],-6.4%
"CCCN1CCC[C@@H]2Cc3n[nH]cc3CC21 (single isomer, unassigned; (-))",Reduction,[2],26%
same,BP change,[25],-7.7%
same,Activity,[26],100%
same,Reduction,[11],73%
same,Reduction,[12],38%
same,Reduction,[13],88%
same,BP change,[28],-38.6%
same,BP change,[29],-25.2%
same,BP change,[30],-14.3%
CN1CCc2cccc3c2[C@H]1Cc1ccc(O)c(O)c1-3 [APOMORPHINE],Activity,[26],100%
